The list is not random: actives were taken first. Their share in the collection is about 3.6%.
HIF activator: HIF pathway transcriptional activation; U2OS HRE-luciferase reporter, luminescence; normalized: DMSO 0%, desferrioxamine 100%; activation, % at 7.5 µM (by protocol); 300,000 compounds, 0.32% hits;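 active = mean activation of at least 10% of the iron chelator positive control signal, with at least half of replicates also reaching 10%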
T cruzi inh: T. cruzi replication inhibition; 300,000 compounds, 1.4% hits; inhibition, % (test concentration not listed); T. cruzi beta-gal in NIH3T3, luminescence, 90 h;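 active = mean inhibition across valid replicates above about 55%, limit read from the data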;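 note: signal also drops with host cell toxicity which is not excluded here; 0% = plate median of DMSO wells and 100% = zero luminescence signal; higher percent means less beta-gal luminescence so fewer parasites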
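Incubation – ≥90 h infection period, 3 h prior cell attachment · System – NIH/3T3 fibroblasts plus reporter T. cruzi · Doses – compound pinned at 50 nL/well, DMSO · Read-out basis – percent inhibition of parasite-derived β-gal signal · Signal – luminescent β-galactosidase signal after 60 min lysis · Also added – 5000 T. cruzi trypomastigotes/well · Medium – Low-serum DMEM with 2% FBS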
PfHsp90 yeast 2: reduces growth (ATP signal) of yeast expressing P. falciparum Hsp90 | AID 504621 | 310,000 compounds, 0.32% hits | inhibition, % at 9.4 µM | S. cerevisiae expressing PfHsp90, BacTiter-Glo ATP, 48 h; yeast lacking PDR1 and PDR3 efflux regulators;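 active = every replicate shows inhibition above about 80%, whatever the replicate mean, limit read from the data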;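 note: 0% = DMSO neutral controls and 100% = 20 µM radicicol positive controls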
SKKanGAS inh: blocks kanamycin growth of S. pyogenes SKKanGAS strain; 300,000 compounds, 1.3% hits; BacTiter-Glo, 6 h; AID 1662; inhibition, % at 7.5 µM;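 active = mean replicate score, as percent of positive control median, at least 50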;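 note: strain carries kanamycin resistance gene driven by streptokinase promoter and grows in 40 µg/ml kanamycin; loss of luminescence reflects streptokinase promoter inhibition or plain growth inhibition; 0% = median of DMSO wells and 100% = positive control at its reference dose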
Beta cell apopt: beta cell apoptosis inhibition; 300,000 compounds, 0.8% hits; protection from apoptosis, % (no concentration beside the values); INS-1E cytokine-induced death, ATP luminescence, 48 h; percent of positive-control rescue, neutral wells zero;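 active = Every replicate reaches about 75%, or at least half do and their mean reaches it too, limit read from the data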;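 note: 0% = cytokine-treated negative control wells and 100% = positive control rescue; higher means more ATP so stronger rescue from cytokine killing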
CSC inhib: cancer stem cell inhibition. cancer stem cell-like cells viability, luminescence. inhibition, % at 7.5 µM. 300,000 compounds, 1.1% hits; in the data active = inhibition above about 75%; tested in HMLE shEcad cells
* hit, by the source's call; ? = inconclusive; · = no result given.

SMILES	HIF activator	T cruzi inh	PfHsp90 yeast 2	SKKanGAS inh	Beta cell apopt	CSC inhib
Cc1[nH]c2ccccc2c1C(c1ccccn1)N1CCCC1 (stereo not drawn)	0.2	1.0	7.4	-0.9	-2.7	13.5
CCOCCc1c(O)nc(SCC)[nH]c1=O	0.4	4.9	1.1	6.4	-10.7	-7.6
Cc1c(NC(=O)/C=C/c2ccc(S(=O)(=O)N3CCOCC3)cc2)c(=O)n(-c2ccccc2)n1C	0.3	5.9	-15.2	-3.5	-2.9	·
COc1ccccc1C(=O)Nc1ccnn1C1CCN(Cc2ccccc2OCCO)CC1	0.8	-15.2	-17.0	24.9	·	-6.6
CSc1ccccc1-c1n[nH]c(=S)o1	0.2	1.2	3.3	56.2*	·	·
Cc1nn(Cc2ccccc2)c(Cl)c1C(=O)OC(C)C#N (stereo not drawn)	-0.4	0.6	-11.8	10.3	-3.8	-2.3
Cc1ccccc1-c1cc2c(nn1)-c1ccccc1C2=O	-5.9	-0.6	2.8	26.7	7.4	107.9*
COc1ccc(-c2nc(-c3ccccc3)c(-c3cc([N+](=O)[O-])ccc3C)[nH]2)cc1OC	-0.5	38.4	·	18.7	7.2	33.1
Cc1ccc(Cn2c(C(C)Nc3nc(-c4ccc(Cl)c([N+](=O)[O-])c4)cs3)nc3cc(C(F)(F)F)ccc32)cc1 (stereo not drawn)	-0.5	18.6	·	36.6	2.5	26.1
CSc1cccc(CN2CCCC(CO)(Cc3cccc(Cl)c3)C2)c1 (stereo not drawn)	-0.4	62.0*	-8.2	24.9	8.7	31.4
C=C(C)COc1ccc(-c2nc(N)ncc2Oc2ccc(OC)cc2)c(O)c1	0.0	43.5	-10.9	58.0*	-12.1	23.7
Cc1ccc(N=c2ssnc2Cl)cc1	-0.9	2.4	93.1*	-5.6	-0.9	-0.6
O=C(Nc1cccc(Cl)c1)Nc1nnc(CSCCOc2ccc(Cl)cc2)s1	-0.6	37.5	-1.2	22.4	139.3*	31.1
CCOc1cc(/C=N\NC(=O)c2ccc(NC(=O)C(C)(C)C)cc2)ccc1OC(=O)c1ccc(C)cc1	-2.3	38.7	-3.9	20.3	8.1	2.5
Cc1cc(C)nc(N/N=C/c2ccccc2Cl)n1	3.8	-11.1	·	2.8	2.7	1.6
CN(C)c1ccc(N2C(=NC(=O)CC3CCCCC3)SC3CS(=O)(=O)CC32)cc1 (stereo not drawn)	-0.2	-11.4	6.1	-8.4	-3.4	-12.0
Oc1c(CN2CCCCC2)cc(Br)c2cccnc12	·	56.0*	104.0*	57.5*	95.9*	33.4
O=C(NNC(=O)c1cc(-c2ccc(Cl)c(Cl)c2)nc2ccccc12)Nc1ccccc1	1.3	43.4	9.7	75.9*	9.3	92.2*
Cc1ccc(OCCOCCNC(C)C)c(Br)c1	-3.3	13.8	-25.9	-0.8	-3.7	3.3
COc1cc(NC(=NS(=O)(=O)c2ccccc2)c2ccccc2)ncn1	·	·	5.7	·	·	·
CC(C)C(=O)N1CCN(c2ccccc2NC(=S)NC(=O)/C=C/c2ccco2)CC1	·	·	-1.6	·	10.8	-16.0
Cc1ccc(OCC(O)Cn2c3ccccc3c3ccccc32)cc1 (stereo not drawn)	·	15.6	-35.7	-0.6	37.5	?
Cc1ccccc1OCCC(=O)Nc1ccc(S(=O)(=O)N(C)C2CCN(C)CC2)cc1	0.0	58.4*	12.9	-0.8	-0.3	-1.7
COc1ccc(CCNC(=O)CN(c2ccc(OC)c(OC)c2)S(=O)(=O)c2ccc(C)cc2)cc1	-0.7	31.7	-20.3	5.1	3.8	·
CCc1nc2c3cnn(-c4cc(Cl)ccc4C)c3ncn2n1	0.0	-3.2	-3.3	53.1*	3.4	-12.7
SMILES	HIF activator	T cruzi inh	PfHsp90 yeast 2	SKKanGAS inh	Beta cell apopt	CSC inhib
CCOC(=O)C1=C(N)Oc2cc(O)ccc2C1c1ccc([N+](=O)[O-])cc1 (stereo not drawn)	-1.0	57.1*	-25.0	0.2	-4.0	-13.7
COc1ccc(Br)cc1C(=O)Nc1ccc(Cc2ccncc2)cc1	-0.4	73.4*	-1.1	-16.8	5.8	45.9
Cc1cc(NCc2ccccn2)n2ncc(-c3ccccc3)c2n1	4.2	-14.8	4.0	65.8*	50.0	-12.0
O=C(Nc1ccc(Cl)cc1)Nc1nnc(-c2ccncc2)s1	0.4	-14.4	-8.4	11.8	98.8*	91.2*
CN(C(=O)COC(=O)c1cc(NS(=O)(=O)c2cc([N+](=O)[O-])ccc2Cl)ccc1O)C1CCCCC1	3.3	12.7	-7.3	9.9	0.4	4.6
CCOc1cc(C(=O)OCC(=O)Nc2ccc(F)cc2Cl)ccc1OCC(=O)N1CCOCC1	·	·	6.8	·	·	·
CC(NC(=O)CN(c1cccc(C(F)(F)F)c1)S(=O)(=O)c1ccc(Cl)c([N+](=O)[O-])c1)c1ccccc1 (stereo not drawn)	-4.1	5.0	-25.3	13.1	6.5	98.1*
COC(=O)CC1C(=O)NCCN1C(=S)NC(=O)c1sc2ccccc2c1Cl (stereo not drawn)	-0.4	-18.0	4.5	-9.4	-0.9	-9.7
Cc1ccc(S(=O)(=O)Nc2cccc(C(=O)NCC3(N4CCCCC4)CCCCC3)c2)cc1F	-0.9	7.6	-28.3	-6.2	-14.3	-16.1
O=c1cc(-c2ccccc2Cl)oc2ccc([N+](=O)[O-])c(O)c12	-0.2	-22.5	24.0	87.4*	1.4	37.3
CC(Cc1cccs1)NC(=O)Nc1ccc([N+](=O)[O-])cc1 (stereo not drawn)	0.8	9.5	4.7	-13.6	2.7	1.9
COC(=O)c1cc(-c2cccc(OC)c2)c2c(=O)[nH]c(=O)n(C)c2n1	-1.5	8.7	16.9	62.3*	-7.1	6.2
O=C(N/N=C/c1ccccc1)c1ccco1	2.4	-4.6	18.7	0.9	3.5	9.7
Cc1ccccc1-c1n[nH]c(=S)o1	-0.3	-10.3	-7.2	0.8	·	-7.0
OCc1ccnc2c(O)cccc12	0.7	56.7*	-6.1	-0.6	12.4	2.4
CCNC(=O)NCc1c(C)c(C)n(Cc2ccccc2)c1-n1cccc1	0.8	-3.3	-12.4	-1.9	0.1	-3.3
Cc1ccc(/C=N/NC(=O)c2ccccc2OCc2ccc(F)cc2)o1	0.0	26.8	8.4	6.9	-7.8	1.1
Cn1c(SCC(=O)N/N=C/c2ccc([N+](=O)[O-])s2)nnc1-c1ccc(Cl)cc1	0.2	50.8	105.3*	-0.4	88.8*	59.1
CCN(CC)CCNC(=O)c1ccc2c(c1NCCO)C(=O)c1ccccc1C2=O	0.3	8.5	·	50.9*	116.0*	55.3
COc1ccc(CNC(=O)CN(CC2CCCO2)C(=O)CNS(=O)(=O)c2ccc(C)cc2)cc1 (stereo not drawn)	27.0*	10.2	·	-1.2	-2.1	-5.1
CCCCCCCCCCCC(=O)NC1CCS(=O)(=O)C1 (stereo not drawn)	-0.7	0.6	-15.0	-8.7	-3.5	-5.2
COc1ccc(/C=C/c2ccc3c(Br)ccc(O)c3n2)cc1	0.5	49.0	-11.3	85.3*	36.5	88.8*
